Series [1] is described as follows: Clearance in iv dosed rat. Conditions: in vivo. The format is ADME, organism-based.
Series [2] in a line: Half life in iv dosed rat. The format is ADME, organism-based. The conditions noted are these: in vivo.
The target in series [3] is Mast/stem cell growth factor receptor Kit (Homo sapiens, UniProt P10721). The experiment in a line: Displacement of [33P]ATP from human recombinant c-KIT domain after 20 mins by scintillation counting. Summed up:
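Radiometric kinase assay run in 100 mM HEPES pH 7.5 with 10 mM MgCl2, 25 mM NaCl, 0.01% BSA, 1 mM DTT and 0.5 mg/mL polyE4Y. Enzyme was 5 nM c-KIT with 700 μM 33P-ATP; inhibitor was added from DMSO. The reaction was started with ATP/substrate, run 20 min, stopped with 20% TCA/4 mM ATP, filtered, washed with 5% TCA and counted by scintillation.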

The target in series [4] is Tyrosine-protein kinase JAK2 (Homo sapiens, UniProt O60674). The experiment in a line: Inhibition of JAK2 by spectrophotometry.
Tyrosine-protein kinase JAK2, sequence (O60674 whole entry): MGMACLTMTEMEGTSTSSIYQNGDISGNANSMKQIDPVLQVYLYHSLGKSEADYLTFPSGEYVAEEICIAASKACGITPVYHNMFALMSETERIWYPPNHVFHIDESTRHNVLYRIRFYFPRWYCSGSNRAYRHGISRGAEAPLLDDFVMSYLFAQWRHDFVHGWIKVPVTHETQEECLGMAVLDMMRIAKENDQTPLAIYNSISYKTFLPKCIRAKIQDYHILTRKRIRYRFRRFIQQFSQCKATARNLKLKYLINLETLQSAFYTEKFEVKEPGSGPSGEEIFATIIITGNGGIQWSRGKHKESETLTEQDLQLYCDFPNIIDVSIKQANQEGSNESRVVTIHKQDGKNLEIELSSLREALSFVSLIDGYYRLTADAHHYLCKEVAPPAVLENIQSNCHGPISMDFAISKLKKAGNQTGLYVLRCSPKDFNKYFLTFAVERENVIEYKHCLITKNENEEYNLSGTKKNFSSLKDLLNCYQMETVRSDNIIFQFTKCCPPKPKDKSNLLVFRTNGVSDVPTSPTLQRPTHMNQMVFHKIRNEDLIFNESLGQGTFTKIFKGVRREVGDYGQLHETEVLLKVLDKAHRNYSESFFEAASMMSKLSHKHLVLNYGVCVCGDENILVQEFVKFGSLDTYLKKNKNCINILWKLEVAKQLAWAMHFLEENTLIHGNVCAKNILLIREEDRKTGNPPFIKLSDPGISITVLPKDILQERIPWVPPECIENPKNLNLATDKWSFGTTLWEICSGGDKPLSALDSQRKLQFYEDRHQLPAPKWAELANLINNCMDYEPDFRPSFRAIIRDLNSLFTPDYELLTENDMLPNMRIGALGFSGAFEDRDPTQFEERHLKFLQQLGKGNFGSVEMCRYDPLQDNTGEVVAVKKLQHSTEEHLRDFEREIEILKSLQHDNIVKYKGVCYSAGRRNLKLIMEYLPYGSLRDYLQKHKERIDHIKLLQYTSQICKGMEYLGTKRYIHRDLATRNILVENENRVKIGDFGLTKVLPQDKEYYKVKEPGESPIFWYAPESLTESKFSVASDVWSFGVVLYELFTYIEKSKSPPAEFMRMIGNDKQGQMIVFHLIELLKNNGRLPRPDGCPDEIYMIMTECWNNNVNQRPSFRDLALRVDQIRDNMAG
A further series concerns the target T1, Aurora kinase A (Homo sapiens, UniProt O14965).
T1 sequence (O14965 whole entry): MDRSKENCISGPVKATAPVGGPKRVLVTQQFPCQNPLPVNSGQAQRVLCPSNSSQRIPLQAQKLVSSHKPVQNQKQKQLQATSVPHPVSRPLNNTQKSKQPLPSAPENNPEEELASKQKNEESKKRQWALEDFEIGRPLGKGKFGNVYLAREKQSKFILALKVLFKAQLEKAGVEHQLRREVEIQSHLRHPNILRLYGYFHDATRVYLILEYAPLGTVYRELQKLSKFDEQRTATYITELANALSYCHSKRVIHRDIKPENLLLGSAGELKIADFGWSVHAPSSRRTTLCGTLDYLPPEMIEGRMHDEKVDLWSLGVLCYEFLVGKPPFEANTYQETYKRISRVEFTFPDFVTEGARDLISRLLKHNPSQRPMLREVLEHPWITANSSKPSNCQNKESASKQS
The experiment in a line: Inhibition of Aurora A by spectrophotometry.

The target of series [5] is T2, Receptor-type tyrosine-protein kinase FLT3 (Homo sapiens, UniProt P36888).
T2 sequence (P36888 whole entry): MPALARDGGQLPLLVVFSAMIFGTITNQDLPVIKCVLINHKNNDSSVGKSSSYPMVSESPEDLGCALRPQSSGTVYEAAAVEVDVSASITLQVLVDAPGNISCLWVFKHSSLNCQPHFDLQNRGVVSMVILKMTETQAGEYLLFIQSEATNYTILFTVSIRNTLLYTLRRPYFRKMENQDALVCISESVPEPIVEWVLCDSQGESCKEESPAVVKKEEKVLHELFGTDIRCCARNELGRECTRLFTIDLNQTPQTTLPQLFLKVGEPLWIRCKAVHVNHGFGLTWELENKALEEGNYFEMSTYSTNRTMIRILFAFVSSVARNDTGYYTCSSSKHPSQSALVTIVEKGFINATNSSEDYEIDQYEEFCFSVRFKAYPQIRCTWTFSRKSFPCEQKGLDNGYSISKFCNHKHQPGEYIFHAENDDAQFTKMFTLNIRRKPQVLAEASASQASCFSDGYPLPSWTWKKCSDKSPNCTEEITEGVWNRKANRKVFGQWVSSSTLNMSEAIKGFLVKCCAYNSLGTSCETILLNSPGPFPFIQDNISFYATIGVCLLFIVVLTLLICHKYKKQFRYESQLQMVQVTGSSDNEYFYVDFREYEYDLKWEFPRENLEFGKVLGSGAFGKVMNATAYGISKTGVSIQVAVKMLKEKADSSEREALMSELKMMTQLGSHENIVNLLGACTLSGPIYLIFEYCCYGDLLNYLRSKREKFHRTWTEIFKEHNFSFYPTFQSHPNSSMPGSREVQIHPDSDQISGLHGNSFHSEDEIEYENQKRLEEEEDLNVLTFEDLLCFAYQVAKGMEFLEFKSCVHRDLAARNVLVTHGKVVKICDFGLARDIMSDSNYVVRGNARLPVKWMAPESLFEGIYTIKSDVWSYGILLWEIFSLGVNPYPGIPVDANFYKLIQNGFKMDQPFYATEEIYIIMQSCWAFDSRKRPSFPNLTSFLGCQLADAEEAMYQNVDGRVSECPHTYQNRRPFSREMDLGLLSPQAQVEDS
The experiment in a line: Displacement of [33P]ATP from human recombinant FLT3 domain after 20 mins by scintillation counting.

Series [6] concerns the target T3, Interleukin-1 receptor-associated kinase 4 (Homo sapiens, UniProt Q9NWZ3).
T3 sequence (Q9NWZ3 whole entry): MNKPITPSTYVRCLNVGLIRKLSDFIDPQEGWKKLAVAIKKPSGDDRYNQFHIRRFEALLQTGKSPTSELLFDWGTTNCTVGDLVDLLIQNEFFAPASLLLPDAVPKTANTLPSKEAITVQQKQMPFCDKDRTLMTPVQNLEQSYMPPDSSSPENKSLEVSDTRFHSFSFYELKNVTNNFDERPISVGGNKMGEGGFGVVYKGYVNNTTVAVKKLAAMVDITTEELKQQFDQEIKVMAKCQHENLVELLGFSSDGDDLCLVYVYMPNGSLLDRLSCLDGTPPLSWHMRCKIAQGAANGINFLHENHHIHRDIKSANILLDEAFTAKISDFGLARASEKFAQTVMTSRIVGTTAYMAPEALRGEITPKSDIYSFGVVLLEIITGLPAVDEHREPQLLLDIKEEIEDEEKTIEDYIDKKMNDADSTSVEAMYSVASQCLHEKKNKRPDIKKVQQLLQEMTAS
The experiment in a line: Inhibition of IRAK4 by spectrophotometry.

For a further series, the system named is MV4-11. The experiment in a line: Cytotoxicity against human MV411 cells.

Mast/stem cell growth factor receptor Kit, sequence (P10721 whole entry, the tested form may be a part): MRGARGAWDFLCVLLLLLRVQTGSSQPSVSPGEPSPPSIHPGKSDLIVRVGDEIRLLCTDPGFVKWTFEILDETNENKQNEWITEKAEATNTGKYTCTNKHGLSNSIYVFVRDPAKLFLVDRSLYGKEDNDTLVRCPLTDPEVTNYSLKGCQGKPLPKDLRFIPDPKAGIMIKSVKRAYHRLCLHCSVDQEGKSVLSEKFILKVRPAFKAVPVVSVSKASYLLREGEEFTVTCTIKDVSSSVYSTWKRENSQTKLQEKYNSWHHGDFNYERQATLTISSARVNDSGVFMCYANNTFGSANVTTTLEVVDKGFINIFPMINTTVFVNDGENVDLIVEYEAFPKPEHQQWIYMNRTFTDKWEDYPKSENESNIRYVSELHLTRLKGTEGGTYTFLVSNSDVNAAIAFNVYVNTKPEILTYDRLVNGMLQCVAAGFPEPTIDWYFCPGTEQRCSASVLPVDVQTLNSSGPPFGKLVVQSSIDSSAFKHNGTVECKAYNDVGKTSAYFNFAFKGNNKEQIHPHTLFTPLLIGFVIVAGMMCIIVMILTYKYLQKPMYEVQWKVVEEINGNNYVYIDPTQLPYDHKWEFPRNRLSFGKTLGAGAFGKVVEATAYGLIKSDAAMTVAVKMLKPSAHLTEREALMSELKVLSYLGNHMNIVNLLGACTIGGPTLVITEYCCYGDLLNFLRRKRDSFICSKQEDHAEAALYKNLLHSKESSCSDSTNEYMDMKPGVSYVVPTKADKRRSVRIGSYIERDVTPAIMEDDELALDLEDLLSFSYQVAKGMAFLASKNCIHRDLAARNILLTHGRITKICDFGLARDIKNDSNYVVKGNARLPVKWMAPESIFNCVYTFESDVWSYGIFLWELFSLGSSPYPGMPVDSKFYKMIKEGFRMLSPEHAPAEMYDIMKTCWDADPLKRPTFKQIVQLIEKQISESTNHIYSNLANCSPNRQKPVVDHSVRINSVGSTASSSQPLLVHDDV

As to `Nc1nc(Nc2cccc(C(=O)N3CCOCC3)c2)nn1-c1ccccn1`, the clearance (as a rule, the volume of plasma or blood freed of the substance per unit of time) in series [1] came out at 16.7 mL/min/kg. Besides, in series [2], the half-life (as a rule, the time in which the quantity being followed falls by half) was 2.92 h. Moreover, the Ki (commonly a measure of affinity in units of concentration, obtained from inhibition or displacement) in series [3] worked out at 10 nM.
`N#Cc1ccc(-n2nc(Nc3ccccc3Cl)nc2N)nc1`: the Ki was over 4000 nM in series [4], over 2500 nM on Aurora kinase A, 15 nM in series [5] and 36 nM in series [6].
As to `Nc1nc(Nc2ccc(N3CCOCC3)cc2)nn1-c1ccccn1`, the clearance in series [1] stood at 31.1 mL/min/kg. In addition, the half-life in series [2] is 2.84 h. Further, in the series on MV4-11, the IC50 (commonly the midpoint of a concentration-inhibition curve) was determined as 2 nM.
Take `CC(=O)Nc1cccc(Nc2nc(N)n(-c3ccccn3)n2)c1`: the clearance in series [1] was 44.6 mL/min/kg. This compound gave a half-life in series [2] of 2.81 h. In addition, the Ki in series [3] was determined as 180 nM. In addition, half-maximal inhibition with MV4-11 (IC50) required 15 nM.
Regarding `Nc1nc(Nc2ccccc2Cl)nn1-c1ccccn1`, the Ki in series [4] was over 4000 nM; at Aurora kinase A it was 2000 nM; in series [5], 18 nM; in series [6], 1200 nM.
For `COc1ccc(N2CCOCC2)cc1Nc1nc(N)n(-c2ccccn2)n1`, the Ki in series [4] is over 4000 nM; on Aurora kinase A it was over 4000 nM; in series [5], 6 nM; in series [6], 160 nM; in series [3], 60 nM.
Take `CN1CCC(c2ccc(Nc3nc(N)n(-c4ccccn4)n3)cc2)CC1`: the clearance in series [1] was found to be 77.1 mL/min/kg. The half-life in series [2] is 2.45 h. The 50% inhibitory concentration (IC50) in the series with MV4-11 worked out at 0.3 nM.
In series [1], `CC(=O)N1CCC(c2ccc(Nc3nc(N)n(-c4ccccn4)n3)cc2)C1` (stereo not given) had a clearance of 25.1 mL/min/kg. The same compound showed a half-life in series [2] of 1.42 h. Moreover, the Ki in series [3] was under 50 nM. The IC50 in the series on MV4-11 was 1 nM.
Compound `Nc1nc(Nc2ccc(C(O)CCCN3CCOCC3)cc2)nn1-c1ccccn1` (stereo not given) had a clearance in series [1] of 17.7 mL/min/kg. The compound further gave a half-life in series [2] of 1.03 h. The inhibition constant Ki in series [3] is under 50 nM. In the series with MV4-11, this compound showed an IC50 of 1 nM.
In series [1], `Nc1nc(Nc2ccc([C@H]3CC[C@@H](N4CCOCC4)CC3)cc2)nn1-c1ccccn1` yielded a clearance of 77 mL/min/kg. Also, the Ki in series [5] was 5 nM. Also, the half-life in series [2] is 1.6 h. Moreover, in the series with MV4-11, the IC50 turned out to be 1 nM.
With `Nc1nc(Nc2ccc(C(=O)N3CCOCC3)cc2)nn1-c1ccccn1`, the clearance in series [1] is 4.4 mL/min/kg. This compound also gave a half-life in series [2] of 2.22 h. In addition, the Ki in series [3] was 21 nM. Also, the midpoint of inhibition in the series on MV4-11, the IC50, lay at 2 nM.
In the case of `COc1ccccc1Nc1nc(N)n(-c2cc(NCCN(C)C)ncn2)n1`, the Ki in series [4] was over 4000 nM; at Aurora kinase A it was 2100 nM; in series [5] it was 1 nM; in series [6] it was 78 nM; in series [3], 270 nM.
The corresponding values for `COc1ccccc1Nc1nc(N)n(-c2ccccn2)n1` are over 4000 nM, over 7000 nM, 15 nM, 420 nM and 12 nM.
Take `CN1CCN(c2ccc(Nc3nc(N)n(-c4ccccn4)n3)cc2)CC1`: the clearance in series [1] was 84.4 mL/min/kg. In series [2], this compound gave a half-life of 2.54 h. It took 2 nM to reach half-maximal inhibition in the series with MV4-11 (IC50).
For `CN1CCC(c2cccc(Nc3nc(N)n(-c4ccccn4)n3)c2)CC1`, the clearance in series [1] came out at 174 mL/min/kg. Also, the Ki in series [5] was under 1 nM; in series [3] it was under 50 nM. This compound also showed a half-life in series [2] of 2.48 h. The compound also returned an IC50 in the series on MV4-11 of under 1 nM.
Consider `Nc1nc(Nc2ccc(C(=O)NCCN3CCOCC3)cc2)nn1-c1ccccn1`, for which the clearance in series [1] amounted to 63.9 mL/min/kg. In series [2], this compound gave a half-life of 1.61 h. Half-maximal inhibition with MV4-11 (IC50) required 0.9 nM.
As to `COc1cc(N2CCOCC2)ccc1Nc1nc(N)n(-c2ccc(C#N)cn2)n1`, the Ki in series [4] is over 4000 nM; at Aurora kinase A, 2600 nM; in series [5] it was 22 nM; in series [6], 340 nM; in series [3], 205 nM.
`Nc1nc(Nc2ccc(OCCCN3CCOCC3)cc2)nn1-c1ccccn1` yielded a clearance in series [1] of 67.2 mL/min/kg. Further, the half-life in series [2] is 0.93 h. In series [3], the Ki was under 50 nM.
Take `COc1ccc(Nc2nc(N)n(-c3ccccn3)n2)cc1OC`: the Ki in series [4] stood at 67 nM; on Aurora kinase A it was 103 nM; in series [5] it was 2.8 nM; in series [6] it was 43 nM; in series [3], 9 nM.
As for `Nc1nc(Nc2cc(N3CCOCC3)ccc2F)nn1-c1ccccn1`, the Ki is 590 nM in series [4]; over 3000 nM on Aurora kinase A; 12 nM in series [5]; 440 nM in series [6]; 37 nM in series [3].
In the case of `CC(=O)Nc1ccc(Nc2nc(N)n(-c3ccccn3)n2)cc1`, the clearance in series [1] was determined as 42.1 mL/min/kg. In addition, the half-life in series [2] was 1.33 h. Further, the Ki in series [3] came to 240 nM. This compound showed an IC50 in the series on MV4-11 of 18 nM.
